# Results reported in ChEMBL document CHEMBL1135874, “Novel agents combining platelet activating factor (PAF) receptor antagonist with thromboxane synthase inhibitor (TxSI)” (Bioorg Med Chem Lett, 2002).
# What was measured:
# [1] = molecular target: T1, Thromboxane-A synthase (Rattus norvegicus) (UniProt P49430); experiment: Thromboxane synthase inhibitor (TxSI) activity assessed by ex vivo inhibition of serum TXB2 production in rat after Intravenous administration; type: functional, organism-based
# T1 sequence (whole entry): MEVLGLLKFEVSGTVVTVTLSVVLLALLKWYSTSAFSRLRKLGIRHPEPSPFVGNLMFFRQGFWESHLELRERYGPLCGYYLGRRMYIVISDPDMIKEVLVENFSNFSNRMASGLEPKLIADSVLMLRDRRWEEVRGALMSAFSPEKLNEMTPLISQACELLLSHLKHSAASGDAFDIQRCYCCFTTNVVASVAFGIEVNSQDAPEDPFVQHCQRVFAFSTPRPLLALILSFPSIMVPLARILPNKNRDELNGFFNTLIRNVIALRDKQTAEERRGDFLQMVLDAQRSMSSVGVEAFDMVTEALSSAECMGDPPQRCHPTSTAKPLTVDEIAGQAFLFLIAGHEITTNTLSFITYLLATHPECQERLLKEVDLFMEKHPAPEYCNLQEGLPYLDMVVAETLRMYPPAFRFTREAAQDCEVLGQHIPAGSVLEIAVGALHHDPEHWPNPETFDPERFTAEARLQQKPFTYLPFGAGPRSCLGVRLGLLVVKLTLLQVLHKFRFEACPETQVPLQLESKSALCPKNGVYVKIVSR
# In short: (§1)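 Rats dosed intravenously or orally. Blood was then taken, and serum TxB2 production was measured ex vivo. Values are reported as ED50 doses in mg/kg. Oral testing used the same method as intravenous testing.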
# [2] = molecular target: Platelet-activating factor receptor (Mus musculus) (UniProt Q62035); experiment: Antagonism of Platelet activating factor (PAF)in mice after Intravenous administration, assayed by PAF-induced death; type: functional, organism-based
# Chain of Platelet-activating factor receptor (Mus musculus) (Q62035 whole entry): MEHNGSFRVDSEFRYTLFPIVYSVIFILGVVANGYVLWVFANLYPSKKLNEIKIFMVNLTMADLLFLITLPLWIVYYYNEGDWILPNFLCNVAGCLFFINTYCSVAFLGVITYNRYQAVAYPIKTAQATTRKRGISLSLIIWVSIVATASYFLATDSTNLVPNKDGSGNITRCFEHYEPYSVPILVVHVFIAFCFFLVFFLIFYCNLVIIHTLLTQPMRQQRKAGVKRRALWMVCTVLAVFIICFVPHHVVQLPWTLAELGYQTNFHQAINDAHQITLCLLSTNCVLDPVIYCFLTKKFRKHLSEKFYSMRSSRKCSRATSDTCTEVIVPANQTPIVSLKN
# In short: (§2)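 Mice dosed with test agent intravenously or orally, then injected with a lethal dose of PAF. Protection from PAF-induced death was scored. ED50 was taken as the dose that reduced mortality by 50%. Oral testing used the same method as intravenous testing.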
# Thromboxane-A synthase = molecular target: T2, Thromboxane-A synthase (Homo sapiens, UniProt P24557); experiment: In vitro inhibition of thromboxane synthase (TXA2) in human platelet microsomes [reduced formation of TXB2 from prostaglandin H2(PGH2)]; type: functional, Microsome
# T2 sequence (P24557 whole entry): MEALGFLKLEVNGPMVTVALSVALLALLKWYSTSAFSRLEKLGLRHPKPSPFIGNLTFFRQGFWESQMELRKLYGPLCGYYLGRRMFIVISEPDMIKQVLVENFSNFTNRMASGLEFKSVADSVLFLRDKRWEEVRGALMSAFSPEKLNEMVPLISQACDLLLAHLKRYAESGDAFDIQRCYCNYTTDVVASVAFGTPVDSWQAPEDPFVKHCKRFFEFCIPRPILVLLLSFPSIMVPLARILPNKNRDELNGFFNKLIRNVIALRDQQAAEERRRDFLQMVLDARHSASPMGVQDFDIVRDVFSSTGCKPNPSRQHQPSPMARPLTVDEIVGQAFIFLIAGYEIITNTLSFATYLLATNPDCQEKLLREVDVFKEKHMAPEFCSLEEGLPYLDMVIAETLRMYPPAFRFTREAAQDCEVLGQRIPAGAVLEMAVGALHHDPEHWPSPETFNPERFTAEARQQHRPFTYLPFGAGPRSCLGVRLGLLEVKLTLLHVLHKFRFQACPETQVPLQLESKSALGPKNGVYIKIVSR
# [3] = Inhibition of Platelet activating factor (PAF)- induced platelet aggregation in rabbit platelet rich plasma (PRP); type: functional
# [4] = molecular target: Platelet-activating factor receptor (Mus musculus) (UniProt Q62035); experiment: Antagonism of Platelet activating factor (PAF) activity in mice after oral administration, assayed by PAF-induced death; type: functional, organism-based; in short: as §2
# [5] = molecular target: T1, Thromboxane-A synthase (Rattus norvegicus); experiment: Thromboxane synthase inhibitor (TxSI) activity was assessed by ex vivo inhibition of serum TXB2 production in rat after oral administration; type: functional, organism-based; in short: as §1
SMILES,ED50 [1],ED50 [2],IC50 (Thromboxane-A synthase; read-out: IC50),IC50 [3],ED50 [4],ED50 [5],IC50 (Thromboxane-A synthase)
Cc1nnc2n1-c1sc3c(c1C(c1ccccc1Cl)=NC2C)CCN(Cc1cccc(/C(=N\OCCCCC(=O)OCCCc2cccnc2)c2cccnc2)c1)C3 (centres undefined),> 1 mg/kg,0.54 mg/kg,> 1000 nM,65 nM,> 10 mg/kg,,
CCOC(=O)CCCCO/N=C(/c1cccnc1)c1ccccc1C(=O)N1CCc2c(sc3c2C(c2ccccc2Cl)=NC(C)c2nnc(C)n2-3)C1 (centres undefined),> 1 mg/kg,2.4 mg/kg,> 1000 nM,200 nM,> 10 mg/kg,,
CCOC(=O)CCCC/C=C(/c1cccnc1)c1cccc(CN2CCc3c(sc4c3C(c3ccccc3Cl)=NC(C)c3nnc(C)n3-4)C2)c1 (centres undefined),0.71 mg/kg,0.6 mg/kg,68 nM,39 nM,> 10 mg/kg,3.2 mg/kg,
CCOC(=O)CCCCO/N=C(\c1ccc(CN2CCc3c(sc4c3C(c3ccccc3Cl)=NC(C)c3nnc(C)n3-4)C2)cc1)c1cccnc1 (centres undefined),1 mg/kg,1.35 mg/kg,80 nM,46 nM,> 10 mg/kg,> 10 mg/kg,
CCOC(=O)CCCCO/N=C(\c1ccc(COCC(=O)N2CCc3c(sc4c3C(c3ccccc3Cl)=NC(C)c3nnc(C)n3-4)C2)cc1)c1cccnc1 (centres undefined),> 1 mg/kg,4.2 mg/kg,58 nM,60 nM,> 10 mg/kg,,
CCOC(=O)CCCCO/N=C(\c1ccc(CC(=O)N2CCc3c(sc4c3C(c3ccccc3Cl)=NC(C)c3nnc(C)n3-4)C2)cc1)c1cccnc1 (centres undefined),> 1 mg/kg,4.2 mg/kg,69 nM,85 nM,> 10 mg/kg,,
CCOC(=O)CCCCO/N=C(\c1ccc(C(=O)N2CCc3c(sc4c3C(c3ccccc3Cl)=NC(C)c3nnc(C)n3-4)C2)cc1)c1cccnc1 (centres undefined),> 1 mg/kg,0.2 mg/kg,,100 nM,0.5 mg/kg,,
CCOC(=O)CCCCO/N=C(/c1cccnc1)c1cccc(CN2CCc3c(sc4c3C(c3ccccc3Cl)=NC(C)c3nnc(C)n3-4)C2)c1 (centres undefined),0.1 mg/kg,0.2 mg/kg,59 nM,47 nM,> 10 mg/kg,> 10 mg/kg,
CCOC(=O)CCCCO/N=C(/c1cccnc1)c1cccc(CN2CCc3c(sc4c3C(c3ccccc3Cl)=NCc3nnc(C)n3-4)C2)c1,0.1 mg/kg,0.8 mg/kg,65 nM,200 nM,> 10 mg/kg,> 10 mg/kg,
Cc1nnc2n1-c1sc3c(c1C(c1ccccc1Cl)=NC2C)CCNC3 (centres undefined),,> 5 mg/kg,> 1000 nM,245 nM,,,
Cc1nnc2n1-c1sc3c(c1C(c1ccccc1Cl)=NC2C)CCN(Cc1cccc(/C(=N\OCCCCC(=O)OCc2ccccc2)c2cccnc2)c1)C3 (centres undefined),> 1 mg/kg,0.54 mg/kg,465 nM,98 nM,> 10 mg/kg,,
CCOC(=O)CCCCO/N=C(/c1cccnc1)c1cccc(CCCCN2CCc3c(sc4c3C(c3ccccc3Cl)=NC(C)c3nnc(C)n3-4)C2)c1 (centres undefined),0.53 mg/kg,0.38 mg/kg,21 nM,54 nM,> 10 mg/kg,6.9 mg/kg,
O=C(O)/C=C/c1ccc(Cn2ccnc2)cc1,0.02 mg/kg,,,,,0.1 mg/kg,
O=C(O)CCCC/C=C(/c1ccccc1)c1cccnc1,0.01 mg/kg,,,,,0.05 mg/kg,
Cc1nnc2n1-c1sc3c(c1C(c1ccccc1Cl)=NC2C)CCN(Cc1cccc(/C(=N\OCCCCC(=O)OCCN2CCOCC2)c2cccnc2)c1)C3 (centres undefined),0.77 mg/kg,0.54 mg/kg,151 nM,81 nM,> 10 mg/kg,8.9 mg/kg,
Cc1nnc2n1-c1sc3c(c1C(c1ccccc1Cl)=NC2C)CCN(Cc1cccc(/C(=N\OCCCCC(=O)O)c2cccnc2)c1)C3 (centres undefined),1 mg/kg,0.47 mg/kg,24 nM,980 nM,> 10 mg/kg,10 mg/kg,
CCOC(=O)CCCC/C=C(\c1ccc(CN2CCc3c(sc4c3C(c3ccccc3Cl)=NC(C)c3nnc(C)n3-4)C2)cc1)c1cccnc1 (centres undefined),1 mg/kg,0.55 mg/kg,72 nM,32 nM,1.6 mg/kg,5.2 mg/kg,
CCOC(=O)C1=C(c2ccc(-n3c(C)nc4cnccc43)cc2)NC(C)=C(C(=O)Nc2ccccn2)C1c1ccccc1Cl (centres undefined),,0.1 mg/kg,,,1.55 mg/kg,,Not Active
CCOC(=O)CCCCO/N=C(/c1cccnc1)c1cccc(C(=O)N2CCc3c(sc4c3C(c3ccccc3Cl)=NC(C)c3nnc(C)n3-4)C2)c1 (centres undefined),> 1 mg/kg,0.47 mg/kg,,60 nM,2.3 mg/kg,,
CCOC(=O)CCCCO/N=C(/c1cccnc1)c1cccc(CCCC(=O)N2CCc3c(sc4c3C(c3ccccc3Cl)=NC(C)c3nnc(C)n3-4)C2)c1 (centres undefined),> 1 mg/kg,1.05 mg/kg,41 nM,39 nM,> 10 mg/kg,,
CCOC(=O)CCCCO/N=C(\c1ccccc1)c1cccnc1,0.01 mg/kg,,1 nM,,,> 0.1 mg/kg,
CCCNC(=O)CCCCO/N=C(/c1cccnc1)c1cccc(CN2CCc3c(sc4c3C(c3ccccc3Cl)=NC(C)c3nnc(C)n3-4)C2)c1 (centres undefined),> 1 mg/kg,0.54 mg/kg,540 nM,71 nM,> 10 mg/kg,,
